This is an account of results in ChEMBL document CHEMBL3272018, “Synthesis of aziridinylallylaminophosphine oxides and sulfides as potential adjuvant cancer chemotherapeutic agents” (J Med Chem, 1976).

The subject of series [1] is Rattus norvegicus. The experiment in a line: Toxicity in rat allografted with rat Walker 256 cells intramuscularly assessed as change in body weight at 0.47 mg/kg, qd administered for 5 days. The format is organism-based. Details: dose 0.47 mg/kg, route intramuscular. The conditions noted are these: in vivo, im, 120 h. The essentials: (§1)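 Walker 256 carcinoma solid-tumour system in rats (parent line, or the line resistant to cytoxan). Dosing was one injection per day for 5 days. Toxicity was taken as the average net body-weight change of the treated group minus the average net weight change of the untreated tumour-bearing controls, in grams.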

For series [2], the system named is W256. Briefly: Antitumor activity against rat Walker 256 cells intramuscularly allografted in rat assessed as tumor growth inhibition at 0.47 mg/kg, qd administered for 5 days relative to control. It is filed as functional. The settings on record: W256, im, 120 h, route intramuscular, read-out: TGI. The procedure, abridged:
(§2)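 Dosed once daily for 5 days. Response is tumor progression in treated (T) versus untreated control (C) animals, expressed as T/C percentage. Host weight change is reported as the average net weight change of the test group minus that of the controls, in grams.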

The nature of series [3]: Toxicity in rat allografted with rat Walker 256 cells intramuscularly. It is filed as organism-based.
For series [4], the system named is Rattus norvegicus. The experiment in a line: Toxicity in rat allografted with rat Walker 256 cells intramuscularly assessed as change in body weight at 0.23 mg/kg, qd administered for 5 days. Details: dose 0.23 mg/kg, route intramuscular. The settings on record: in vivo, im, 120 h. The format is organism-based. The procedure, abridged:
as §1

The subject of series [5] is W256. Briefly: Antitumor activity against rat Walker 256 cells intramuscularly allografted in rat assessed as survival rate at 0.78 mg/kg, qd administered for 5 days. The arrangement: dose 0.78 mg/kg. The format is functional, organism-based. The essentials: (§3)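 Rats bearing Walker 256 carcinoma as a solid tumor; lines 1-8 use a cytoxan-resistant Walker 256 subline. Dosed once daily for 5 days. Treated (T) and untreated control (C) groups are compared, and the response is given as T/C percentage, reflecting increase in survival time. Host weight change is the average weight change of the test group minus that of the controls, in grams.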

Series [6] has as its system W256. Briefly: Antitumor activity against rat Walker 256 cells intramuscularly allografted in rat assessed as tumor incidence at 12 mg/kg administered as single dose. The format is functional, organism-based. Details: dose 12 mg/kg. The essentials: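 Walker 256 solid tumour in rats, given one injection at 12.0 mg/kg. Tumours and toxic deaths were recorded at sacrifice.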

The subject of series [7] is Rattus norvegicus. Briefly: Toxicity in rat allografted with rat Walker 256 cells intramuscularly assessed as change in body weight at 1.56 mg/kg, qd administered for 5 days. The format is organism-based. The arrangement: dose 1.56 mg/kg, route intramuscular. The conditions noted are these: in vivo, im, 120 h. The essentials: as §1
Series [8] relates to W256. The experiment in a line: Antitumor activity against rat Walker 256 cells intramuscularly allografted in rat assessed as survival rate at 0.47 mg/kg, qd administered for 5 days. The format is functional, organism-based. Details: dose 0.47 mg/kg. The procedure, abridged:
as §3

Series [9] concerns Rattus norvegicus. The experiment in a line: Toxicity in rat allografted with rat Walker 256 cells intramuscularly assessed as mortality at 12 mg/kg administered as single dose. The conditions noted are these: in vivo, im. It is filed as organism-based. Details: dose 12 mg/kg, route intramuscular. The procedure, abridged: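 Walker 256 solid-tumour system in rats. A single dose level of 12.0 mg/kg was given as one injection. Toxic deaths were recorded, and tumour presence was checked when the animals were sacrificed.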

In series [10] the test system is Rattus norvegicus. Briefly: Toxicity in rat allografted with rat Walker 256 cells intramuscularly assessed as change in body weight at 0.78 mg/kg, qd administered for 5 days. The format is organism-based. Details: dose 0.78 mg/kg, route intramuscular. The conditions noted are these: in vivo, im, 120 h. The procedure, abridged: as §1
Series [11] deals with W256. The experiment in a line: Antitumor activity against rat Walker 256 cells intramuscularly allografted in rat assessed as survival rate at 6.25 mg/kg, qd administered for 5 days. The format is functional, organism-based. Details: dose 6.25 mg/kg. The essentials:
as §3

Series [12] deals with W256. Briefly: Antitumor activity against rat Walker 256 cells intramuscularly allografted in rat assessed as survival rate at 1.56 mg/kg, qd administered for 5 days. The arrangement: dose 1.56 mg/kg. The format is functional, organism-based. The essentials:
as §3

For series [13], the system named is Rattus norvegicus. Briefly: Toxicity in rat allografted with rat Walker 256 cells intramuscularly assessed as change in body weight at 3.12 mg/kg, qd administered for 5 days. It is filed as organism-based. Details: dose 3.12 mg/kg, route intramuscular. The conditions noted are these: in vivo, im, 120 h. The procedure, abridged:
as §1

Series [14] deals with W256. Briefly: Antitumor activity against rat Walker 256 cells intramuscularly allografted in rat assessed as tumor growth inhibition at 6.25 mg/kg, qd administered for 5 days relative to control. The format is functional. The conditions noted are these: W256, im, 120 h, route intramuscular, read-out: TGI. The procedure, abridged:
(§4)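 Walker 256 carcinoma grown as a solid tumour in rats, with one injection daily for 5 days. Response is given as T/C %, the treated-group measure over the untreated-control tumour measure; a smaller value means more activity. Host toxicity is the mean net weight change of treated minus control animals, in grams.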

Series [15] concerns W256. Briefly: Antitumor activity against rat Walker 256 cells intramuscularly allografted in rat assessed as survival rate at 3.12 mg/kg, qd administered for 5 days. It is filed as functional, organism-based. Details: dose 3.12 mg/kg. The essentials: as §3
Series [16] relates to W256. Briefly: Antitumor activity against rat Walker 256 cells intramuscularly allografted in rat assessed as survival rate at 0.23 mg/kg, qd administered for 5 days. The format is functional, organism-based. The arrangement: dose 0.23 mg/kg. The essentials:
as §3

For series [17], the system named is W256. Briefly: Antitumor activity against rat Walker 256 cells intramuscularly allografted in rat assessed as tumor growth inhibition at 1.56 mg/kg, qd administered for 5 days relative to control. It is filed as functional. The settings on record: W256, im, 120 h, route intramuscular, read-out: TGI. The procedure, abridged: as §2
The nature of series [18]: Therapeutic index, ratio of LD50 for rat allografted with rat Walker 256 cells to ED10 for antitumor activity against rat Walker 256 cells intramuscularly allografted in rat. It is filed as cell-based. The conditions noted are these: read-out: TI. The essentials:
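Therapeutic index is LD50/ED10 in the Walker 256 solid tumour system. ED10 is the dose giving a 10% tumour weight reduction, with values extrapolated from dose-response data.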

Series [19] concerns W256. The experiment in a line: Antitumor activity against rat Walker 256 cells intramuscularly allografted in rat assessed as tumor growth inhibition. The settings on record: W256, im. It is filed as functional. The essentials: as §2
In series [20] the test system is W256. The experiment in a line: Antitumor activity against rat Walker 256 cells intramuscularly allografted in rat assessed as tumor growth inhibition at 0.78 mg/kg, qd administered for 5 days relative to control. The format is functional. The conditions noted are these: W256, im, 120 h, route intramuscular, read-out: TGI. The procedure, abridged: as §2
The test system of series [21] is Rattus norvegicus. Briefly: Toxicity in rat allografted with rat Walker 256 cells intramuscularly assessed as change in body weight at 6.25 mg/kg, qd administered for 5 days. The arrangement: dose 6.25 mg/kg, route intramuscular. It is filed as organism-based. The conditions noted are these: in vivo, im, 120 h. The essentials: as §1
For series [22], the system named is W256. The experiment in a line: Antitumor activity against rat Walker 256 cells intramuscularly allografted in rat assessed as tumor growth inhibition at 0.23 mg/kg, qd administered for 5 days relative to control. The format is functional. The settings on record: W256, im, 120 h, route intramuscular, read-out: TGI. The procedure, abridged: as §2
Series [23] concerns W256. Briefly: Antitumor activity against rat Walker 256 cells intramuscularly allografted in rat assessed as tumor growth inhibition at 3.12 mg/kg, qd administered for 5 days relative to control. The format is functional. The settings on record: W256, im, 120 h, route intramuscular, read-out: TGI. The essentials: as §4

Active and inactive are the calls of the source. The rule behind the calls is not given here.

The LD50 is the dose at which mortality reaches 50%. In the case of `C=CCN(CC=C)P(=O)(N(CC=C)CC=C)N1CC1C` (stereo not drawn), the Activity with Rattus norvegicus [1] is recorded as -15 g; in the series on Rattus norvegicus [4] it was -3 g; with Rattus norvegicus [7] it was -22 g; with Rattus norvegicus [9] it was “Non-toxic”; with Rattus norvegicus [10] it was -8 g; in the series on Rattus norvegicus [13], -15 g. For the same compound, the Activity with Rattus norvegicus [21] was -28 g. Also, the inhibition in vivo at 0.47 mg/kg in the series on W256 [2] is 2%. For the same compound, in series [3], the LD50 was found to be 75 mg/kg. Further, the result in the series on W256 [5], with W256 [6], in the series with W256 [8], with W256 [11], in the series on W256 [12] and in the series with W256 [15] was Active. In addition, the result in the series with W256 [16] was Active. In addition, the inhibition in vivo at 6.25 mg/kg in the series on W256 [14] stood at 3%. Besides, the inhibition in vivo at 1.56 mg/kg with W256 [17] was 2%. In addition, the selectivity ratio in series [18] worked out at 125. The ED10 with W256 [19] was found to be 0.62 mg/kg. Moreover, the inhibition in vivo at 0.78 mg/kg in the series with W256 [20] came to 4%. Besides, in the series on W256 [22], the inhibition in vivo at 0.23 mg/kg came out at 33%. Further, in the series with W256 [23], the inhibition in vivo at 3.12 mg/kg stood at 1%.
